Assay results as given in ChEMBL document CHEMBL2010734, “A thiopyranchromenone and other chromone derivatives from an Endolichenic fungus, Preussia africana” (J Nat Prod, 2012).
Calls of active or inactive are those of the source. No cut-off for these calls is given here.

Tests used:
Format in all cases: functional, cell-based
MCF7 [1] = test: Cytotoxicity against human MCF7 cells at 20 ug/ml after 48 hrs by MTS assay
Summary of the method: (§1)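 Cells seeded at (2−5) × 10^3 per well depending on growth rate, attached overnight, then medium replaced with medium containing test compound (serial dilutions from 100 mM DMSO stock) or 0.1% DMSO vehicle; cisplatin as positive control. Incubated 48 h at 37 °C, humidified 5% CO2. MTS added, 90 min at 37 °C in the dark, proliferation read. Triplicate.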

HeLa [2] = test: Cytotoxicity against human HeLa cells at 20 ug/ml after 48 hrs by MTS assay; summary of the method: as §1
A549 [3] = test: Cytotoxicity against human A549 cells at 20 ug/ml after 48 hrs by MTS assay; summary of the method: as §1
HCT-116 [4] = test: Cytotoxicity against human HCT116 cells at 20 ug/ml after 48 hrs by MTS assay; summary of the method: as §1
HeLa [5] = test: Cytotoxicity against human HeLa cells after 48 hrs by MTS assay
Summary of the method: (§2)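 MTS assay in triplicate. Cells seeded at (2−5) × 10³ per well, with the number set by growth rate, and allowed to attach overnight. Medium then replaced with medium containing 0.1% DMSO or serial dilutions of compounds made from 100 mM DMSO stocks. Cisplatin served as positive control. Incubation 48 h at 37 °C in humidified 5% CO2. MTS added, then 90 min at 37 °C in the dark. IC50 derived.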

A549 [6] = test: Cytotoxicity against human A549 cells after 48 hrs by MTS assay; settings: A549, 48 h; summary of the method: as §2
HCT-116 [7] = test: Cytotoxicity against human HCT116 cells after 48 hrs by MTS assay; settings: HCT-116, 48 h; summary of the method: as §2
MCF7 [8] = test: Cytotoxicity against human MCF7 cells after 48 hrs by MTS assay; settings: MCF7, 48 h; summary of the method: as §1

| Structure (SMILES) | Activity (MCF7 [1]) | Activity (HeLa [2]) | Activity (A549 [3]) | Activity (HCT-116 [4]) | IC50 (HeLa [5]) [µM] | IC50 (A549 [6]) [µM] | IC50 (HCT-116 [7]) [µM] | IC50 (MCF7 [8]) [µM] |
| --- | --- | --- | --- | --- | --- | --- | --- | --- |
| COC(=O)[C@]1(O)[C@@H](O)[C@H](C)[C@H]2Oc3cccc(O)c3C(=O)[C@@H]21 | inactive | inactive | inactive | inactive | – | – | – | – |
| COC(=O)[C@H]1c2c(oc3cccc(O)c3c2=O)C[C@](C)(O)[C@H]1O | inactive | inactive | inactive | inactive | – | – | – | – |
| COC(=O)[C@@]1(O)c2c(oc3cccc(O)c3c2=O)S[C@@H](C)[C@H]1O [PREUSSOCHROMONE A] | – | – | – | – | 25.5 | 8.34 | 25.9 | – |
| COC(=O)[C@]1(O)[C@H](O)[C@H](C)[C@H]2Oc3cccc(O)c3C(=O)[C@H]21 | inactive | inactive | inactive | inactive | – | – | – | – |
| COC1=CC(=O)c2c(O)cc(OC)c3c2[C@]1(O)COC3=O [PREUSSOCHROMONE C] | – | – | – | – | 30 | 5.75 | 15.1 | 41.2 |
| COC(=O)[C@]1(O)C(=O)[C@H](C)[C@H]2Oc3cccc(O)c3C(=O)[C@@H]21 | inactive | inactive | inactive | inactive | – | – | – | – |
